Measured values from ChEMBL document CHEMBL1125211, “Design and synthesis of HIV protease inhibitors. Variations of the carboxy terminus of the HIV protease inhibitor L-682,679” (J Med Chem, 1991).
pIC50: −log10 of the molar value. Converted amounts (≈) assume the structure as drawn.

Tests used:
[1] = target: T1, Human immunodeficiency virus type 1 protease (Human immunodeficiency virus 1, UniProt Q72874); experiment: Inhibitory activity against HIV protease in peptide cleavage assay
Procedure, shortened: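 HIV-1 protease peptide-substrate cleavage assay. Inhibitor dissolved in DMSO and added to the enzyme mixture at the required concentrations. Extent of substrate cleavage determined by HPLC. IC50 calculated from cleavage extent.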

H9 = experiment: Ability to inhibit HIV-1 infection in H9 human T-lymphoid cells; type: functional; settings: read-out: MIC100
Procedure, shortened: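 HIV-1 spread in culture of H9 human T-lymphoid cells, tested at concentrations up to 12 μM. Value reported as MIC100, the minimum concentration giving 100% inhibition of viral spread.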

[2] = target: T1, Human immunodeficiency virus type 1 protease; experiment: Inhibitory activity against HIV Protease in peptide cleavage assay
Procedure, shortened: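 HIV-1 protease substrate cleavage assay. Inhibitor was dissolved in DMSO and added to the enzyme mixture at the required concentrations. Substrate cleavage was measured by HPLC, and IC50 was calculated from the extent of cleavage.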

Row | Structure (SMILES) | pIC50 [1] | MIC (H9) [µM] | pIC50 [2]
1 | CCC(C)[C@H](NC(=O)[C@H](Cc1ccccc1)C[C@H](O)[C@H](Cc1ccccc1)NC(=O)OC(C)(C)C)C(=O)NCC(O)CO (some centres undefined) | 9.82 | – | –
2 | CN(C)CCCNC(=O)[C@@H](NC(=O)[C@H](Cc1ccccc1)C[C@H](O)[C@H](Cc1ccccc1)NC(=O)OC(C)(C)C)c1ccccc1 | 7.59 | – | –
3 | CC(C)C[C@H](NC(=O)[C@H](Cc1ccccc1)C[C@H](O)[C@H](Cc1ccccc1)NC(=O)OC(C)(C)C)C(=O)NCCc1ccccc1 | 7.82 | – | –
4 | CC(C)C[C@H](NC(=O)[C@H](Cc1ccccc1)C[C@H](O)[C@H](Cc1ccccc1)NC(=O)OC(C)(C)C)C(=O)NC(CO)Cc1ccccc1 (some centres undefined) | 8.82 | – | –
5 | CCC(C)[C@H](NC(=O)[C@H](Cc1ccccc1)C[C@H](O)[C@H](Cc1ccccc1)NC(=O)OC(C)(C)C)C(=O)NCCO (some centres undefined) | 9.34 | 0.4 (≈ 0.228 µg/mL) | –
6 | CC(C)(C)OC(=O)N[C@@H](Cc1ccccc1)[C@@H](O)C[C@@H](Cc1ccccc1)C(=O)N[C@@H](CO)C(N)=O | – | – | 6.22
7 | CC(C)(C)OC(=O)N[C@@H](Cc1ccccc1)[C@@H](O)C[C@@H](Cc1ccccc1)C(=O)N[C@@H](CC1CCCCC1)C(N)=O | – | – | 7.19
8 | CCC(C)[C@H](NC(=O)[C@H](Cc1ccccc1)C[C@H](O)[C@H](Cc1ccccc1)NC(=O)OC(C)(C)C)C(=O)NCCN(C)C (some centres undefined) | 8.15 | – | –
9 | CC(C)[C@H](NC(=O)[C@H](Cc1ccccc1)C[C@H](O)[C@H](Cc1ccccc1)NC(=O)OC(C)(C)C)C(=O)NCc1cccnc1 | 9.16 | – | –
10 | CCN(CC)CC(O)CNC(=O)[C@@H](NC(=O)[C@H](Cc1ccccc1)C[C@H](O)[C@H](Cc1ccccc1)NC(=O)OC(C)(C)C)C(C)C (some centres undefined) | 8.20 | – | –
11 | CC(C)[C@H](NC(=O)[C@H](Cc1ccccc1)C[C@H](O)[C@H](Cc1ccccc1)NC(=O)OC(C)(C)C)C(=O)NCc1nc2ccccc2[nH]1 | 9.70 | – | –
12 | CC(C)(C)OC(=O)N[C@@H](Cc1ccccc1)[C@@H](O)C[C@@H](Cc1ccccc1)C(=O)NCC(N)=O | – | – | 6.26
13 | CCC(C)[C@H](NC(=O)[C@H](Cc1ccccc1)C[C@H](O)[C@H](Cc1ccccc1)NC(=O)OC(C)(C)C)C(=O)NCc1ncc[nH]1 (some centres undefined) | 9.06 | – | –
14 | CC(C)[C@H](NC(=O)[C@H](Cc1ccccc1)C[C@H](O)[C@H](Cc1ccccc1)NC(=O)OC(C)(C)C)C(=O)NCCCN1CCOCC1 | 8.54 | – | –
15 | CC(C)(C)OC(=O)N[C@@H](Cc1ccccc1)[C@@H](O)C[C@@H](Cc1ccccc1)C(=O)N[C@@H](Cc1cc2ccccc2[nH]1)C(N)=O | 7.22 | – | –
16 | CC(C)[C@H](NC(=O)[C@H](Cc1ccccc1)C[C@H](O)[C@H](Cc1ccccc1)NC(=O)OC(C)(C)C)C(=O)NCCO | 9.36 | – | –
17 | CC[C@H](C)[C@H](NC(=O)[C@H](Cc1ccccc1)C[C@H](O)[C@H](Cc1ccccc1)NC(=O)OC(C)(C)C)C(=O)NCc1nc2ccccc2[nH]1 | 10.22 | 0.2 (≈ 0.131 µg/mL) | –
18 | CCC(C)[C@H](NC(=O)[C@H](Cc1ccccc1)C[C@H](O)[C@H](Cc1ccccc1)NC(=O)OC(C)(C)C)C(=O)NCc1ccccn1 (some centres undefined) | 8.89 | 0.78 (≈ 0.481 µg/mL) | –
19 | CC(C)C[C@H](NC(=O)[C@H](Cc1ccccc1)C[C@H](O)[C@H](Cc1ccccc1)NC(=O)OC(C)(C)C)C(=O)NCCO | 8.68 | 3 (≈ 1.71 µg/mL) | –
20 | CC(C)C[C@H](NC(=O)[C@H](Cc1ccccc1)C[C@H](O)[C@H](Cc1ccccc1)NC(=O)OC(C)(C)C)C(=O)NCc1ccccc1 | – | 3 (≈ 1.85 µg/mL) | 8.85
21 | CC(C)[C@H](NC(=O)[C@H](Cc1ccccc1)C[C@H](O)[C@H](Cc1ccccc1)NC(=O)OC(C)(C)C)C(=O)NCc1ccncc1 | 9.21 | 0.4 (≈ 0.241 µg/mL) | –
22 | CCC(C)[C@H](NC(=O)[C@H](Cc1ccccc1)C[C@H](O)[C@H](Cc1ccccc1)NC(=O)OC(C)(C)C)C(=O)NCc1ccccc1 (some centres undefined) | – | 1.5 (≈ 0.924 µg/mL) | 9.15

Row | Structure (SMILES) | pIC50 [1] | MIC (H9) [µM] | pIC50 [2]
23 | CNCCNC(=O)[C@@H](NC(=O)[C@H](Cc1ccccc1)C[C@H](O)[C@H](Cc1ccccc1)NC(=O)OC(C)(C)C)C(C)C | 8.76 | – | –
24 | CC(C)(C)OC(=O)N[C@@H](Cc1ccccc1)[C@@H](O)C[C@@H](Cc1ccccc1)C(=O)N[C@H](C(=O)NCc1nc2ccccc2[nH]1)c1ccccc1 | 10.15 | – | –
25 | CC(C)C[C@@H](NC(=O)[C@H](Cc1ccccc1)C[C@H](O)[C@H](Cc1ccccc1)NC(=O)OC(C)(C)C)C(N)=O | – | – | 5.51
26 | CC(C)[C@H](NC(=O)[C@H](Cc1ccccc1)C[C@H](O)[C@H](Cc1ccccc1)NC(=O)OC(C)(C)C)C(=O)NCCN | 9.34 | – | –
27 | CC(C)[C@H](NC(=O)[C@H](Cc1ccccc1)C[C@H](O)[C@H](Cc1ccccc1)NC(=O)OC(C)(C)C)C(=O)NCC(O)CN1CCOCC1 (some centres undefined) | 9.06 | – | –
28 | CC(C)(C)OC(=O)N[C@@H](Cc1ccccc1)[C@@H](O)C[C@@H](Cc1ccccc1)C(=O)N[C@@H](Cc1ccccc1)C(N)=O | – | – | 7.54
29 | C[C@H](NC(=O)[C@H](Cc1ccccc1)C[C@H](O)[C@H](Cc1ccccc1)NC(=O)OC(C)(C)C)C(N)=O | – | 6 (≈ 2.9 µg/mL) | 8.15
30 | CCC(C)[C@H](NC(=O)[C@H](Cc1ccccc1)C[C@H](O)[C@H](Cc1ccccc1)NC(=O)OC(C)(C)C)C(=O)NCCCN(C)C (some centres undefined) | 8.10 | – | –
31 | CC(C)(C)OC(=O)N[C@@H](Cc1ccccc1)[C@@H](O)C[C@@H](Cc1ccccc1)C(=O)N[C@H](C(N)=O)C1CCCCC1 | – | – | 8.28
32 | CC(C)C[C@H](NC(=O)[C@H](Cc1ccccc1)C[C@H](O)[C@H](Cc1ccccc1)NC(=O)OC(C)(C)C)C(N)=O | – | – | 8.00
33 | CC(C)C[C@H](NC(=O)[C@H](Cc1ccccc1)C[C@H](O)[C@H](Cc1ccccc1)NC(=O)OC(C)(C)C)C(=O)NCCCN(C)C | 7.64 | – | –
34 | CC(C)[C@H](NC(=O)[C@H](Cc1ccccc1)C[C@H](O)[C@H](Cc1ccccc1)NC(=O)OC(C)(C)C)C(=O)NCc1ccccc1 | 9.62 | – | –
35 | CC(C)[C@H](NC(=O)[C@H](Cc1ccccc1)C[C@H](O)[C@H](Cc1ccccc1)NC(=O)OC(C)(C)C)C(N)=O | – | – | 8.96
36 | CC(C)(C)OC(=O)N[C@@H](Cc1ccccc1)[C@@H](O)C[C@@H](Cc1ccccc1)C(=O)N[C@H](C(=O)NCc1ccccc1)c1ccccc1 | 8.24 | – | –
37 | CC(C)[C@H](NC(=O)[C@H](Cc1ccccc1)C[C@H](O)[C@H](Cc1ccccc1)NC(=O)OC(C)(C)C)C(=O)NCc1ccccn1 | 9.12 | – | –
38 | CC(C)(C)OC(=O)N[C@@H](Cc1ccccc1)[C@@H](O)C[C@@H](Cc1ccccc1)C(=O)N[C@@H](Cc1ncc[nH]1)C(N)=O | 6.11 | – | –
39 | CC(C)(C)OC(=O)N[C@@H](Cc1ccccc1)[C@@H](O)C[C@@H](Cc1ccccc1)C(=O)N[C@H](C(N)=O)c1ccccc1 | – | 1.5 (≈ 0.819 µg/mL) | 9.05
40 | CC(C)[C@H](NC(=O)[C@H](Cc1ccccc1)C[C@H](O)[C@H](Cc1ccccc1)NC(=O)OC(C)(C)C)C(=O)NCCCN(C)C | – | – | 8.47
41 | CC[C@H](C)[C@H](NC(=O)[C@H](Cc1ccccc1)C[C@H](O)[C@H](Cc1ccccc1)NC(=O)OC(C)(C)C)C(=O)NC(=O)C(N)Cc1ccccc1 (some centres undefined) | – | – | 9.60
42 | CC(C)[C@H](NC(=O)[C@H](Cc1ccccc1)C[C@H](O)[C@H](Cc1ccccc1)NC(=O)OC(C)(C)C)C(=O)NCC(O)CO (some centres undefined) | 10.30 | 1.5 (≈ 0.879 µg/mL) | –
43 | CCC(C)[C@H](NC(=O)[C@H](Cc1ccccc1)C[C@H](O)[C@H](Cc1ccccc1)NC(=O)OC(C)(C)C)C(N)=O (some centres undefined) | – | 3 (≈ 1.58 µg/mL) | 8.57
